# Assay outcomes (PubChem BioAssay)
# PRMT1 inh = PRMT1 methyltransferase inhibitors, primary screen, biochemical, fluorescence polarization; Protein arginine N-methyltransferase 1 (Homo sapiens), Q99873; recombinant PRMT1, activity-based probe fluorescence polarization; inhibition, % at 2.79 µM; 1.3% of 370,000 active;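 active = inhibition above about 21% made by adding two undisclosed values, limit read from the data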
# MBD2 DNA inh = inhibitors of MBD2 binding to methylated DNA, primary screen, biochemical, TR-FRET, DNA-binding domain, human. Methyl-CpG-binding domain protein 2 (Homo sapiens), Q9UBB5. MBD2 binding to methylated oligonucleotide. inhibition, % at 4.4 µM. 0.31% of 370,000 active; in the data active = inhibition above about 13%
# RBBP9 inhibitor = human RBBP9 inhibitors, primary screen, biochemical, fluorescence polarization, FP-Rh probe, HTS; inhibition, % at 7.94 µM; AID 1515, 2009; 0.2% of 220,000 active; Serine hydrolase RBBP9 (Homo sapiens), O75884; recombinant RBBP9;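 active = inhibition above the campaign mean of all tested compounds plus 3 SD, cut at about 14% in these data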
# Target sequence (O75884 whole entry, looked up): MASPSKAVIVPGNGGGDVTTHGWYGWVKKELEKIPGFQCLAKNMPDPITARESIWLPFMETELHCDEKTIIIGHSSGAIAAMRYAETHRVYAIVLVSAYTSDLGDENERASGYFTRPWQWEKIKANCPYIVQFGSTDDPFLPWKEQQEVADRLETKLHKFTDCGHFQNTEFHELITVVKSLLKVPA
#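 System: RBBP9 protein | Quantity: 2.5 µM RBBP9 dispensing solution, before mixing | Reagent: FP-Rh probe, 375 nM dispensing solution | Timing: Enzyme-compound preincubation 30 min, then probe labeling 45 min, 25 °C | Measured by: Fluorescence polarization | Read-out: % inhibition | Replication: One well per compound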
# UHRF1 binding = UHRF1 methylated DNA binding inhibitors, primary screen, counter-screen for MBD2 inhibitor project, biochemical, TR-FRET, human UHRF1, single concentration; E3 ubiquitin-protein ligase UHRF1 (Homo sapiens), Q96T88; 0.75% of 370,000 active; inhibition, % at 4.4 µM; UHRF1 binding to methylated oligo; in the data active = inhibition above about 21%;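 note: UHRF1 SRA domain binding a hemimethylated CpG hairpin DNA probe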
# ABHD5-PLIN5 inh = ABHD5-PLIN5 interaction inhibitors, primary screen, cell lysate, split luciferase complementation, luminescence. Perilipin-5 (Homo sapiens) + 1-acylglycerol-3-phosphate O-acyltransferase ABHD5 (Homo …. Split G. princeps luciferase complementation, 4 h. inhibition, % at 4 µM. 0.78% of 360,000 active. AID 602281, 2012;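 active = inhibition above the mean inhibition across every tested compound plus 3 SD, cut at about 22% in these data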
# LEDGF integ inh = blockers of LEDGF/p75-dependent integrase strand transfer – biochemical, TR-FRET, high throughput, primary screen; 0.64% of 370,000 active; TR-FRET IN-LEDGF/p75 DNA integration, Eu/Cy5; inhibition, % at 3.7 µM; AID 743269, 2014; HIV-1 integrase (with human LEDGF/p75);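 active = inhibition above the screen-wide mean plus 3 SD, cut at about 13% in these data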;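 note: signal is the Cy5 over europium emission ratio at 671 and 618 nm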
# ABHD5-PLIN5 conf = ABHD5-PLIN5 interaction inhibitors, confirmation, biochemical, luminescence | shares compounds with ABHD5-PLIN5 inh | inhibition, % at 4 µM | 67% of 2,200 active; in the data active = inhibition above about 23%
# HNF4 counter = HNF4 dimerization inhibitors, counter-screen for ABHD5-PLIN5 interaction inhibitor project, biochemical, split-luciferase complementation, luminescence; shares compounds with ABHD5-PLIN5 inh; inhibition, % at 4 µM; 77% of 2,200 active; AID 651674, 2012;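 active = mean inhibition across replicate wells exceeding the computed hit threshold, cut at about 13% in these data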;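 note: light from luciferase halves that rejoin when HNF4 fusion proteins dimerize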
# Target sequence (P41235 whole entry, looked up, the tested form may be a part): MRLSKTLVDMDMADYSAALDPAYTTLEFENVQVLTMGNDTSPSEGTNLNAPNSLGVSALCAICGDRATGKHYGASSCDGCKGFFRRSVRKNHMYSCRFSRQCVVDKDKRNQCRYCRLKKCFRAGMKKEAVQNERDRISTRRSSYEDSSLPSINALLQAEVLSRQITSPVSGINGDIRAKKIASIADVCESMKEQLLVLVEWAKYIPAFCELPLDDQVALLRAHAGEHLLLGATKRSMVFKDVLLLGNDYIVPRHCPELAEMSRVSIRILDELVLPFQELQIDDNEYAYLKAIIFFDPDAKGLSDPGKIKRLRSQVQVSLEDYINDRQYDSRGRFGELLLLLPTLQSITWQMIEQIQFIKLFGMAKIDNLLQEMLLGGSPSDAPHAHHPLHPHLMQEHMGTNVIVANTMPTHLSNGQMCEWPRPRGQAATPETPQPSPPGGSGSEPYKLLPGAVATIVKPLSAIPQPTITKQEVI
# PRMT1 confirm = PRMT1 methyltransferase inhibitors, confirmation, biochemical, fluorescence polarization, triplicate | inhibition, % at 2.79 µM | recombinant His-PRMT1, activity-based probe fluorescence polarization | 42% of 3,300 active | shares compounds with PRMT1 inh;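 active = mean inhibition across replicates above the hit cutoff derived for the earlier primary screen, cut at about 22% in these data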
# UHRF1 DNA bind = UHRF1 methylated DNA binding inhibitors, counter-screen for MBD2 inhibitor project, biochemical, TR-FRET, human UHRF1. UHRF1 binding to methylated oligonucleotide. inhibition, % at 4.4 µM. AID 720530, 2013. shares compounds with MBD2 DNA inh. 25% of 1,000 active; in the data active = inhibition above about 21%;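 note: UHRF1 SRA domain binding a labeled hemimethylated CpG hairpin DNA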
# MBD2 DBD conf = inhibitors of MBD2 binding to methylated DNA, confirmation, biochemical, TR-FRET, DNA-binding domain, human | shares compounds with MBD2 DNA inh | TR-FRET MBD2-DBD binding to methylated oligonucleotide | inhibition, % at 4.4 µM | 26% of 1,000 active | AID 720531, 2013
# IN multimer act = HIV-1 IN multimer formation enhancers, counter-screen for LEDGF/p75 integration inhibitor project, biochemical, TR-FRET. shares compounds with LEDGF integ inh. TR-FRET HIV-1 integrase multimerization. activation, % at 7.7 µM. 17% of 2,000 active. AID 1053131, 2014; in the data active = activation above about 8.9%
# TR-FRET interf = TR-FRET optical interference artefacts, confirmation, artefact control for LEDGF/p75-dependent integration inhibitor project, biochemical, HIV-1 IN multimerization; shares compounds with LEDGF integ inh; TR-FRET optical interference counterscreen; inhibition, % at 7.7 µM; 2,000 tested, under 10 active;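 active = inhibition above the mean over all tested compounds plus 3 SD, which no compound reached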
# LEDGF integ conf = inhibitors of HIV-1 IN-LEDGF/p75 DNA integration, confirmation, biochemical, TR-FRET; 36% of 2,000 active; shares compounds with LEDGF integ inh; inhibition, % at 3.7 µM; TR-FRET LEDGF/p75-dependent HIV-1 integration; AID 1053136, 2014
# Hits are given with their value; - = inactive; . = no result shown. Rows were chosen to be rich in hits. Some 3.1% of all compounds tested hit in one or more screens of this group. Cut-off read from the data, not from the text of the source, unless noted: active = inhibition above about 14%; inactive = the rest.
SMILES,PRMT1 inh,MBD2 DNA inh,RBBP9 inhibitor,UHRF1 binding,ABHD5-PLIN5 inh,LEDGF integ inh,ABHD5-PLIN5 conf,HNF4 counter,PRMT1 confirm,IN multimer act,TR-FRET interf,LEDGF integ conf,others
O=C(Nc1ccccc1)c1ccc2nc(-c3ccco3)c(-c3ccco3)nc2c1,38,-,-,-,30,17,49,32,.,-,-,43,
O=C(OCc1cn(Cc2cccc(F)c2)nn1)N1CCCCC1,-,-,.,-,.,-,.,.,.,.,.,.,
CC1(C)CC(=O)C2=C(C1)OC1=C(C(=O)CC(C)(C)C1)C2c1ccc(O)cc1O,78,-,-,-,87,17,102,108,.,-,-,-,
O=[N+]([O-])c1ccc(CN2CCN(c3ccccc3)CC2)o1,-,-,.,-,-,-,.,.,.,.,.,.,
O=C(/C=C\c1ccccc1[N+](=O)[O-])Nc1ccccc1,-,-,-,-,-,-,.,.,.,.,.,.,
CCOC(=O)C1=C(C(=O)OCC)C2N(Cc3ccc(C#N)cc3)c3ccccc3[C@@]23C[C@@H](C(=O)OC)N(S(=O)(=O)c2ccc(C#N)cc2)C3=N1 (stereo partly drawn),-,-,.,-,.,-,.,.,.,.,.,.,
S=C(Nc1ccc(Cl)c(Cl)c1)Nc1nnc(-c2ccncc2)s1,-,-,.,-,.,-,.,.,.,.,.,.,
O=C(CCl)N1N=C(c2ccco2)CC1c1ccco1 (stereo not drawn),38.1,-,.,33.3,38.4,49.2,24.8,21.8,.,-,-,-,
O=C(NCCCO)c1ccc2nc(-c3ccco3)c(-c3ccco3)nc2c1,34,-,-,-,25,53,67,68,44,50,-,70,
Brc1ccc2[nH]c3nc(SCCN4CCOCC4)nnc3c2c1,-,-,-,-,-,-,.,.,.,.,.,.,
Cc1ccc(S(=O)(=O)C=CS(=O)(=O)c2ccc(C)cc2)cc1,90,-,.,-,37,-,68,108,95,.,.,.,
O=C(O)Cc1sc(N/N=C\c2ccncc2)nc1-c1ccccc1,40.7,-,-,-,23.8,-,-,45.3,-,.,.,.,
Cc1ccccc1NC(=O)N(C)[C@H]1C[C@H]2c3[nH]c4c(-c5ccccc5)cccc4c3CCN2C[C@H]1[C@H](C)O,-,-,.,-,.,-,.,.,.,.,.,.,
O=C(O)c1cc(N2C(=O)C=CC2=O)cc(N2C(=O)C=CC2=O)c1,75,80,.,97,24,62,80,109,97,-,-,53,UHRF1 DNA bind=77;MBD2 DBD conf=39
C[C@@H]1[C@@H](O)C[C@@]2(CC(=O)c3ccccc3O2)O[C@H]1c1ccccc1,-,-,.,-,.,-,.,.,.,.,.,.,
Cc1nc2sc(C(c3ccccc3)N3CC(C)OC(C)C3)c(O)n2n1 (stereo not drawn),-,-,-,-,-,-,.,.,.,.,.,.,
COc1ccccc1CNC(=O)C1(C)Oc2cccnc2NC1=O (stereo not drawn),-,-,-,-,-,-,.,.,.,.,.,.,
Cc1ccc(C2OC34CCCCCC3C(C#N)(C(=N)O4)C2(C#N)C#N)cc1 (stereo not drawn),-,-,-,-,-,-,.,.,.,.,.,.,
CC(=O)N1CCN(c2nc(-c3ccco3)c3c(c2C#N)CC(C)(C)SC3)CC1,46,-,-,-,35,22,-,18,-,-,-,19,
Oc1c(CN2CCOCC2)cc(CN2CCOCC2)c(O)c1CN1CCOCC1,72.0,-,.,-,55.0,19.6,78.7,108.0,77.4,-,-,-,
Cc1ccc(C2CC(c3ccccc3)=NN2C(=S)Nc2ccccc2)o1 (stereo not drawn),50.6,-,-,-,41.8,-,-,-,-,.,.,.,
COc1ccc(/C=C2/CCC(CN3CCOCC3)C2=O)cc1 (stereo not drawn),53.4,-,.,-,69.0,-,100.0,107.1,60.7,.,.,.,
